Measurements of several laboratories.
Each line is one published result; the experiments were not run side by side.
NPSR1: Neuropeptide S receptor (NPSR1, Homo sapiens, UniProt Q6W5P4)

SMILES	target	assay	conditions	quantity	value
COc1cccc(C2c3c(ncn(-c4ccc(Br)cc4)c3=N)Oc3ccc4ccccc4c32)c1 (stereo not shown)	NPSR1	cAMP, antagonist, TR-FRET		IC50	15.4 µM
Nc1ncnc2c1ncn2[C@@H]1O[C@H](COP(=O)(O)OP(=O)(O)OP(=O)(O)O)[C@@H](O)[C@H]1O	dnaA (Escherichia coli, UniProt P03004, E445K)	binding		Kd	0.03 µM
CC(C)[C@@H](CC[C@@H](C)[C@H]1CC[C@H]2[C@@H]3[C@H](O)C[C@H]4C[C@@H](NCCCNCCCCNCCCN)CC[C@]4(C)[C@H]3CC[C@]12C)OS(=O)(=O)O	Tyrosine-protein phosphatase non-receptor type 12 (PTPN12, Homo sapiens, UniProt Q05209)	enzyme activity, inhibitor		Ki	40 µM
O=c1ccc2ccccc2o1	Growth factor receptor-bound protein 2 (GRB2, Homo sapiens, UniProt P62993)	binding, fluorescence		Kd	5.56 µM
O[C@@H]1[C@H](O)[C@@H]2C[C@@H]2[C@H]1n1cnc2c(NCC(c3ccccc3)c3ccccc3)nc(C#Cc3ccccc3)nc21	Sodium-dependent noradrenaline transporter (SLC6A2, Homo sapiens, UniProt P23975)	ligand displacement, radioligand		Ki	5.78 µM
Cc1cnc(-c2ccc(-c3ccc(NC(=O)Nc4c(F)cc(F)cc4F)cc3F)c3c2C(=O)NC3)[nH]1	Tyrosine-protein kinase Fgr (FGR, Homo sapiens, UniProt P09769)	enzyme activity, inhibitor		IC50	0.01 µM
CSSc1ccccc1C(=O)O	srtA (Staphylococcus aureus, UniProt Q2FV99)	enzyme activity, inhibitor, fluorescence	pH 7.5	Ki	367 µM
CC(C)C1=Cc2ccc3c(c2C(=O)C1=O)CCCC3(C)C	Cholinesterase (BCHE, Homo sapiens, UniProt P06276)	enzyme activity, inhibitor		Ki	> 100 µM
CN1CCN(C2=Nc3cc(Cl)ccc3Nc3ccccc32)CC1	Ribosyldihydronicotinamide dehydrogenase [quinone] (NQO2, Homo sapiens, UniProt P16083)	enzyme activity, inhibitor		Ki	746 µM
CCOC(=O)c1ccc(-n2cnc3c(c2=N)C(c2cccc(OC)c2)c2c(ccc4ccccc24)O3)cc1 (stereo not shown)	NPSR1	cAMP, antagonist, TR-FRET		IC50	15.4 µM
Nc1ncnc2c1ncn2[C@@H]1O[C@H](COP(=O)(O)OP(=O)(O)OP(=O)(O)OP(=O)(O)OP(=O)(O)OC[C@H]2O[C@@H](n3cnc4c(N)ncnc43)[C@H](O)[C@@H]2O)[C@@H](O)[C@H]1O	adk (Escherichia coli, UniProt P69441, R131A)	binding, ITC		Kd	0.576 µM
O=C(NCc1ccccc1)Nc1ncnc2c1C(c1ccccc1)c1c(ccc3ccccc13)O2 (stereo not shown)	NPSR1	calcium signal, antagonist		IC50	> 30 µM
CCCC[C@H](NC(=O)[C@H](CO)NC(=O)[C@H](Cc1ccc(O)cc1)NC(=O)[C@H](CO)NC(C)=O)C(=O)N[C@@H](CCC(=O)O)C(=O)N[C@@H](Cc1c[nH]cn1)C(=O)N[C@@H](C)C(=O)N[C@@H](CCCNC(=N)N)C(=O)N[C@@H](Cc1c[nH]c2ccccc12)C(=O)NCC(=O)N[C@@H](CCCCN)C(=O)N1CCC[C@H]1C(=O)N[C@H](C(=O)NCC(=O)N[C@@H](CCCCN)C(=O)N[C@@H](CCCCN)C(=O)N[C@@H](CCCNC(=N)N)C(N)=O)C(C)C	Melanocortin receptor 4 (MC4R, Homo sapiens, UniProt P32245)	ligand displacement in cells, radioligand		Ki	> 1 µM
